From ChEMBL document CHEMBL1153974, “Piperidinyl-2-phenethylamino inhibitors of DPP-IV for the treatment of type 2 diabetes” (Bioorg Med Chem Lett, 2009)
pIC50: −log10 of the molar value.

Experiments:
Dipeptidyl peptidase 4 = Dipeptidyl peptidase 4 (Homo sapiens, UniProt P27487); experiment: Inhibition of human DPP4
[1] = Volume of distribution at steady state in human at 15 mg; assay type: ADME, organism-based; conditions: in vivo, read-out: Vdss
Summary of the method: (§1)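 Human values projected from rat and dog ADME data by modeling; predicted plasma concentration–time profiles generated at varying doses.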

[2] = Half life in human at 15 mg; assay type: ADME, organism-based; conditions: in vivo; summary of the method: as §1
[3] = Bioavailability in human at 15 mg; assay type: ADME, organism-based; conditions: in vivo; summary of the method: as §1
Rattus norvegicus = experiment: Inhibition of DPP4 in rat plasma at 5 mg/kg, po assessed as time required to inhibit 50% by PK/PD analysis; assay type: functional
[4] = Bioavailability in rat at 1 mg/kg, iv and 5 mg/kg, po; assay type: ADME, organism-based; conditions: in vivo
Dipeptidyl peptidase 2 = Dipeptidyl peptidase 2 (Homo sapiens, UniProt Q9UHL4); experiment: Inhibition of human DPP2
[5] = Clearance in rat plasma at 1 mg/kg, iv and 5 mg/kg, po; assay type: ADME, organism-based
[6] = Volume of distribution at steady state in rat at 1 mg/kg, iv; assay type: ADME, organism-based; set-up: dose 1 mg/kg, route intravenous; conditions: in vivo, read-out: Vdss
[7] = Half life in rat at 1 mg/kg, iv; assay type: ADME, organism-based; set-up: dose 1 mg/kg, route intravenous; conditions: in vivo
[8] = Clearance in dog plasma at 1 mg/kg, iv and 1 mg/kg, po; assay type: ADME, organism-based, Canis lupus familiaris
[9] = Volume of distribution at steady state in dog at 1 mg/kg, iv; assay type: ADME, organism-based, Canis lupus familiaris; set-up: dose 1 mg/kg, route intravenous; conditions: in vivo, read-out: Vdss
[10] = Half life dog at 1 mg/kg, iv; assay type: ADME, organism-based, Canis lupus familiaris; set-up: dose 1 mg/kg, route intravenous; conditions: in vivo
[11] = Bioavailability in dog at 1 mg/kg, iv and 1 mg/kg, po; assay type: ADME, organism-based, Canis lupus familiaris; conditions: in vivo
[12] = Clearance in human plasma at 15 mg; assay type: ADME, organism-based; summary of the method: as §1
[13] = target: Voltage-gated inwardly rectifying potassium channel KCNH2 (Homo sapiens, UniProt Q12809); experiment: Inhibition of human ERG by patch-clamp assay
Sequence of Voltage-gated inwardly rectifying potassium channel KCNH2 (Q12809 whole entry): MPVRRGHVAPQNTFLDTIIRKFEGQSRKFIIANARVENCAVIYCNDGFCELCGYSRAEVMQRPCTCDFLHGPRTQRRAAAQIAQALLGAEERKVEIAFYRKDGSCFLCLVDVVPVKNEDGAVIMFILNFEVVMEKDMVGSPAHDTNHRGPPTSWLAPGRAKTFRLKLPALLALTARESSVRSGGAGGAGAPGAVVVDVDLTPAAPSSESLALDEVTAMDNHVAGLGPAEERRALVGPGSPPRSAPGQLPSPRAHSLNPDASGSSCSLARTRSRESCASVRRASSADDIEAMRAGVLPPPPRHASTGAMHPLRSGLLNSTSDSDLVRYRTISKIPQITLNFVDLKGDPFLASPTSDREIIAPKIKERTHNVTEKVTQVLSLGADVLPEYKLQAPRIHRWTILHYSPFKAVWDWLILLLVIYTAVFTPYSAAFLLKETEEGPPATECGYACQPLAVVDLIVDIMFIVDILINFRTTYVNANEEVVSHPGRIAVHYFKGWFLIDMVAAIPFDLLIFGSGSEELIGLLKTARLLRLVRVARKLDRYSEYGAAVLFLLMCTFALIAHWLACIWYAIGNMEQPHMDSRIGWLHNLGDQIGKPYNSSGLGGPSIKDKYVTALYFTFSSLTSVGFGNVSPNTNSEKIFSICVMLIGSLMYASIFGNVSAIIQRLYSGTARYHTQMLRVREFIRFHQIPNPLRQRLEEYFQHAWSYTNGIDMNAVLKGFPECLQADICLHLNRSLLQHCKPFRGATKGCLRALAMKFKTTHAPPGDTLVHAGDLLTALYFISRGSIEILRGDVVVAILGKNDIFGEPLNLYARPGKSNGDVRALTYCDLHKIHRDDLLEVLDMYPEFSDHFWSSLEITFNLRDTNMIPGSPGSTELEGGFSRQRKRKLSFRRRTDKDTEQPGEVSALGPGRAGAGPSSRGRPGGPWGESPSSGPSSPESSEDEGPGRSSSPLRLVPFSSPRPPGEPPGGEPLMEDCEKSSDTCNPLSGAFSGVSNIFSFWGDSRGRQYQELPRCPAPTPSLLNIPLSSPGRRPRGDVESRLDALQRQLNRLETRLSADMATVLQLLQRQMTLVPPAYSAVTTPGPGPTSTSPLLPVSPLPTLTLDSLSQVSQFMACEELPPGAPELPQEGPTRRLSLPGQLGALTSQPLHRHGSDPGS

Sequence of Dipeptidyl peptidase 4 (P27487 whole entry): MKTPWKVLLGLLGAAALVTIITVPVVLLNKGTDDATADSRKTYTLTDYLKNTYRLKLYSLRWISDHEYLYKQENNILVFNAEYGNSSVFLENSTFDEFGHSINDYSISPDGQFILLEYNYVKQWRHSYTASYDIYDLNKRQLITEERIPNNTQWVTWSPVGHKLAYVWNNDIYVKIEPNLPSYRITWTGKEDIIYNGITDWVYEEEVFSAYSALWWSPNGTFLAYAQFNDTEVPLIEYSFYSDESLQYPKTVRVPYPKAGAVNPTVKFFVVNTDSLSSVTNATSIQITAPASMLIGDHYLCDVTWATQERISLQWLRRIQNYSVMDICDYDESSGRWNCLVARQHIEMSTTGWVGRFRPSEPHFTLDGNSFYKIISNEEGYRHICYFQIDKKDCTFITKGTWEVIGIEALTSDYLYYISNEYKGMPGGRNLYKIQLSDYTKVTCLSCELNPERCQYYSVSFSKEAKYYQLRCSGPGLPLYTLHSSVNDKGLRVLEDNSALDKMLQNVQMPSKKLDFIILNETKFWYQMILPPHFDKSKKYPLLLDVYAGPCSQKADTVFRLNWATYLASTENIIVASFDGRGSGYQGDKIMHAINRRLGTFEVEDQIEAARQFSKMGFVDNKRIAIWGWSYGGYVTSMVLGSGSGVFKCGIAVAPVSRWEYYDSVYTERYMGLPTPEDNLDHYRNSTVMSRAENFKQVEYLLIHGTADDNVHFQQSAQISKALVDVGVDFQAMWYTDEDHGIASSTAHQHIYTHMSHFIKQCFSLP

Fc1cc(F)c(C[C@@H]2CCCCN2)cc1F
pIC50 (Dipeptidyl peptidase 4): < 4.52

NCCc1cc(F)c(F)cc1F
pIC50 (Dipeptidyl peptidase 4): < 4.52

Cc1cc2ncc(C(=O)N3CCC([C@H](N)Cc4cc(F)c(F)cc4F)CC3)c(C)n2n1
Vd [1]: 1 L/kg
half-life [2]: 3.5 h
bioavailability [3]: 70%
Activity (Rattus norvegicus): >20 h
bioavailability [4]: 70%
pIC50 (Dipeptidyl peptidase 2): 4.77
clearance [5]: 18 mL/min/kg
Vd [6]: 2.2 L/kg
half-life [7]: 5.09 h
clearance [8]: 12.9 mL/min/kg
Vd [9]: 2.2 L/kg
half-life [10]: 3.71 h
bioavailability [11]: 52%
clearance [12]: 3.4 mL/min/kg

Cc1ncc(C)c(C(=O)N2CCC([C@H](N)Cc3cc(F)c(F)cc3F)CC2)n1
pIC50 [13]: 4.07
Activity (Rattus norvegicus): 8 h
pIC50 (Dipeptidyl peptidase 2): < 4.52

Cc1nccnc1C(=O)N1CCC([C@H](N)Cc2cc(F)c(F)cc2F)CC1
pIC50 [13]: 4.26
Activity (Rattus norvegicus): 12 h
pIC50 (Dipeptidyl peptidase 2): < 4.52

N[C@H](Cc1cc(F)c(F)cc1F)C1CCN(C(=O)c2cnc3ncccn23)CC1
Activity (Rattus norvegicus): >24 h
pIC50 (Dipeptidyl peptidase 2): 4.97

N[C@H](Cc1cc(F)c(F)cc1F)C1CCN(C(=O)c2ccc(F)cc2F)CC1
pIC50 (Dipeptidyl peptidase 2): 4.95

N[C@H](Cc1cc(F)c(F)cc1F)C1CCN(C(=O)c2cc3ccccc3cn2)CC1
pIC50 (Dipeptidyl peptidase 2): 4.99

N[C@H](Cc1cc(F)c(F)cc1F)CC1CCCCC1
pIC50 (Dipeptidyl peptidase 4): < 4.52

Nc1nccnc1C(=O)N1CCC([C@H](N)Cc2cc(F)c(F)cc2F)CC1
pIC50 (Dipeptidyl peptidase 2): 5.04
